For orientation: Ki means the equilibrium dissociation constant of an inhibitor or competing ligand from its target. Low readings indicate a stronger hold on the target, high ones a looser hold on the target.

Test [1] deals with T1, Cholecystokinin receptor type A (Rattus norvegicus, UniProt P30551).
T1 sequence (P30551 whole entry): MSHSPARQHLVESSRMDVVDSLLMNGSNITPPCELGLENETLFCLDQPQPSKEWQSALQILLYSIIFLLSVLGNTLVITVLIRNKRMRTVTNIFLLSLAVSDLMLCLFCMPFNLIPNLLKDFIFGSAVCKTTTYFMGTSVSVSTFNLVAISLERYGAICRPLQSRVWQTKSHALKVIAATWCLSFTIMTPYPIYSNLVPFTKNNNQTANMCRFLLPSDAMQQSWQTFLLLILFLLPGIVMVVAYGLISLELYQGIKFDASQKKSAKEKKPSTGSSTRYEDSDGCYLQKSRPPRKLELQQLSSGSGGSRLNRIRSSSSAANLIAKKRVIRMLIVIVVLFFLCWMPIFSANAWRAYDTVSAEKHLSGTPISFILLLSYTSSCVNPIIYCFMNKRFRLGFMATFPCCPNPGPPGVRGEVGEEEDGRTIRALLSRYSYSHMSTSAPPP
The test is described as follows: In vitro inhibition of binding of [3H]pCCK-8 against Cholecystokinin type A receptor of rat pancreatic membranes. The format is cell membranes, Membrane. The gist of the method:
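Radioligand displacement of [3H]CCK-8S from membranes: rat pancreas for the CCK-A receptor and guinea-pig cerebral cortex for the CCK-B receptor, using slightly modified published methods. Values are means of n experiments.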

The species named for test [2] is Cavia porcellus. The test is described as follows: Selectivity factor between CCK-B and CCK-A receptors.

In the case of `O=C(Nc1ccc(Br)cc1)NC1C(=O)N(CC23C[C@H]4C[C@@H](C2)C[C@@H](C3)C4)c2ccccc2N(c2ccccc2)C1=O` (some centres not stated), affinity in test [1] was put at a Ki of 3470 nM. For the same compound, the Ratio in test [2] is 2460.
Compound `CC(C)(C)CCN1C(=O)C(NC(=O)Nc2cccc(C#N)c2)C(=O)N(c2ccccc2)c2ccccc21` (configuration not stated) gave an inhibition constant (Ki) in test [1] of 97.7 nM. Also, in test [2], the Ratio was 151.
`CN(C)c1cccc(NC(=O)NC2C(=O)N(c3ccccc3)c3ccccc3N(C3[C@H]4C[C@@H]5C[C@@H](C[C@H]3C5)C4)C2=O)c1` (some centres not stated) had a Ki in test [1] of 141 nM. In test [2], the Ratio came to 60.
Compound `O=C(Nc1cccc(Cl)c1)NC1C(=O)N(c2ccccc2)c2ccccc2N(C2CC3CCC2C3)C1=O` (configuration not stated) showed a Ki in test [1] of 47.9 nM. Moreover, in test [2], the Ratio worked out at 28.
In test [1], `CSc1cccc(NC(=O)NC2C(=O)N(CCC34C[C@H]5C[C@@H](C3)C[C@@H](C4)C5)c3ccccc3N(c3ccccc3)C2=O)c1` (some centres not stated) had a Ki of 251 nM. Besides, in test [2], the Ratio came to 4.
On to `CC(=O)Nc1cccc(NC(=O)NC2C(=O)N(CC34C[C@H]5C[C@@H](C3)C[C@@H](C4)C5)c3ccccc3N(c3ccccc3)C2=O)c1` (some centres not stated), for which the Ki in test [1] was 1510 nM. Besides, the Ratio in test [2] was 591.
In test [1], `CN(C)c1cccc(NC(=O)NC2C(=O)N(c3ccccc3)c3ccccc3N(C3CC4CCC3C4)C2=O)c1` (configuration not stated) showed a Ki of 44.7 nM. In test [2], the Ratio came out at 40.
For the compound `O=C(Nc1cccc(C2N=NN=N2)c1)NC1C(=O)N(c2ccccc2)c2ccccc2N(C2[C@H]3C[C@@H]4C[C@@H](C[C@H]2C4)C3)C1=O` (some centres not stated), the Ki in test [1] was 97.7 nM. In addition, the Ratio in test [2] was 47.
Take `CN(C)c1cccc(NC(=O)NC2C(=O)N(CCC34C[C@H]5C[C@@H](C3)C[C@@H](C4)C5)c3ccccc3N(c3ccccc3)C2=O)c1` (some centres not stated): the Ki in test [1] was 295 nM. For the same compound, in test [2], the Ratio is 22.
In turn, `O=Cc1cccc(NC(=O)NC2C(=O)N(CC34C[C@H]5C[C@@H](C3)C[C@@H](C4)C5)c3ccccc3N(c3ccccc3)C2=O)c1` (some centres not stated) gave a Ki in test [1] of 1120 nM. In test [2], the Ratio came out at 1180.
In test [1], `CCOC(=O)c1cccc(NC(=O)NC2C(=O)N(CC34C[C@H]5C[C@@H](C3)C[C@@H](C4)C5)c3ccccc3N(c3ccccc3)C2=O)c1` (mixture of isomers) gave an inhibitory constant (Ki) of 813 nM. In test [2], the Ratio was found to be 275.
In test [1], `CN(C)c1cccc(NC(=O)NC2C(=O)N(CC34C[C@H]5C[C@@H](C3)C[C@@H](C4)C5)c3ccccc3N(c3ccccc3)C2=O)c1` (mixture of isomers) showed a Ki of 447 nM. In test [2], the Ratio was 398.
In test [1], `CC(C)Cn1nnc(-c2cccc(NC(=O)NC3C(=O)N(CCC(C)(C)C)c4ccccc4N(c4ccccc4)C3=O)c2)n1` (racemic) gave a Ki of 49 nM. Also, the Ratio in test [2] is 20.
On to `O=C(Nc1ccccc1)NC1C(=O)N(CCC2CCCC2)c2ccccc2N(c2ccccc2F)C1=O` (racemic), for which, in test [1], the Ki is 100 nM. In addition, in test [2], the Ratio worked out at 138.
`O=C(Nc1cccc(C(=O)O)c1)NC1C(=O)N(CC23C[C@H]4C[C@@H](C2)C[C@@H](C3)C4)c2ccccc2N(c2ccccc2)C1=O` (mixture of isomers): the Ki in test [1] is 631 nM. In test [2], the Ratio came out at 646.
Take `CSc1cccc(NC(=O)NC2C(=O)N(CCC(C)C)c3ccccc3N(c3ccccc3F)C2=O)c1` (racemic): the Ki in test [1] was 36.3 nM. Further, the Ratio in test [2] is 110.
Compound `O=C(Nc1cccc(Br)c1)NC1C(=O)N(CC23C[C@H]4C[C@@H](C2)C[C@@H](C3)C4)c2ccccc2N(c2ccccc2)C1=O` (mixture of isomers) gave a Ki in test [1] of 191 nM.
The compound `CC(C)(C)CCN1C(=O)C(NC(=O)Nc2cccc(OC(F)(F)F)c2)C(=O)N(c2ccccc2)c2ccccc21` (racemic) gave a Ki in test [1] of 112 nM. Moreover, in test [2], the Ratio came out at 38.
In turn, `O=C(Nc1ccccc1)NC1C(=O)N(c2ccccc2)c2ccccc2N(C2CC3CCC2C3)C1=O` (racemic) showed a Ki in test [1] of 251 nM. Besides, the Ratio in test [2] was 162.
For the compound `CSc1cccc(NC(=O)NC2C(=O)N(CCC(C)(C)C)c3ccccc3N(c3ccccc3)C2=O)c1` (racemic), in test [1], the Ki is 7.41 nM. Besides, the Ratio in test [2] turned out to be 15.
In the case of `CCCCN1C(=O)C(NC(=O)Nc2ccccc2)C(=O)N(c2ccccc2)c2ccccc21` (racemic), in test [1], the affinity corresponds to a Ki of 550 nM. For the same compound, the Ratio in test [2] came out at 89.
In test [1], `O=C(Nc1cccc([N+](=O)[O-])c1)NC1C(=O)N(CC23C[C@H]4C[C@@H](C2)C[C@@H](C3)C4)c2ccccc2N(c2ccccc2)C1=O` (mixture of isomers) had a Ki of 302 nM. Further, the Ratio in test [2] turned out to be 158.
`CC(O)C(O)Nc1cccc(NC(=O)NC2C(=O)N(CC34C[C@H]5C[C@@H](C3)C[C@@H](C4)C5)c3ccccc3N(c3ccccc3)C2=O)c1` (mixture of isomers) [listing 1 of 2 here] showed a Ki in test [1] of 631 nM.
With `O=C(Nc1cccc(C2N=NN=N2)c1)NC1C(=O)N(CCC2CCCC2)c2ccccc2N(c2ccccc2F)C1=O` (racemic), in test [1], the affinity, expressed as Ki, was 120 nM. In test [2], the Ratio stood at 468.
`O=C(Nc1ccccc1)NC1C(=O)N(CCc2ccccc2)c2ccccc2N(c2ccccc2)C1=O` (racemic) had a Ki in test [1] of 269 nM. In addition, the Ratio in test [2] was determined as 32.
Regarding `CC(C)(C)CCN1C(=O)C(NC(=O)Nc2ccccc2)C(=O)N(c2ccccc2F)c2ccccc21` (racemic), the Ki in test [1] was 70.8 nM. In addition, the Ratio in test [2] amounted to 74.
The corresponding values for `CSc1cccc(NC(=O)NC2C(=O)N(CCC(C)(C)C)c3ccccc3N(c3ccccc3F)C2=O)c1` (racemic) are 11.7 nM and 16.
For `CN(C)c1cccc(NC(=O)NC2C(=O)N(CCC(C)(C)C)c3ccccc3N(c3ccccc3F)C2=O)c1` (racemic), in test [1], the affinity, expressed as Ki, was 19.5 nM. For the same compound, the Ratio in test [2] was 32.
In test [1], `CC(C)CC(C)N1C(=O)C(NC(=O)Nc2ccccc2)C(=O)N(c2ccccc2)c2ccccc21` (racemic) gave a Ki of 115 nM. The Ratio in test [2] worked out at 55.
In test [1], `O=C(Nc1ccccc1)NC1C(=O)N(CCC23C[C@H]4C[C@@H](C2)C[C@@H](C3)C4)c2ccccc2N(c2ccccc2)C1=O` (mixture of isomers) showed a Ki of 219 nM. Also, the Ratio in test [2] turned out to be 6.
With `CC(C)CCN1C(=O)C(NC(=O)Nc2ccccc2)C(=O)N(c2ccccc2F)c2ccccc21` (racemic), in test [1], the Ki was 195 nM. Further, the Ratio in test [2] came out at 25.
Consider `CC(C)CCN1C(=O)C(NC(=O)Nc2cccc(N(C)C)c2)C(=O)N(c2ccccc2F)c2ccccc21` (racemic) [listing 1 of 2 here], for which, in test [1], affinity was put at a Ki of 126 nM.
In test [1], `O=C(Nc1ccccc1)NC1C(=O)N(CC2[C@H]3C[C@@H]4C[C@@H](C[C@H]2C4)C3)c2ccccc2N(c2ccccc2)C1=O` (mixture of isomers) gave a Ki of 83.2 nM. Further, the Ratio in test [2] came out at 48.
`CC(C)C(C)CN1C(=O)C(NC(=O)Nc2ccccc2)C(=O)N(c2ccccc2)c2ccccc21` (racemic) showed a Ki in test [1] of 123 nM. For the same compound, the Ratio in test [2] is 110.
`CN(C)c1ccc(NC(=O)NC2C(=O)N(CCC3CCCC3)c3ccccc3N(c3ccccc3F)C2=O)cc1` (racemic) gave a Ki in test [1] of 661 nM. For the same compound, the Ratio in test [2] was found to be 141.
`CC(C)(C)CCN1C(=O)C(NC(=O)Nc2ccccc2)C(=O)N(c2ccccc2)c2ccccc21` (racemic) showed a Ki in test [1] of 112 nM. Besides, the Ratio in test [2] was 166.
The like results for `CN(C)c1cccc(NC(=O)NC2C(=O)N(CCC3CCCC3)c3ccccc3N(c3ccccc3F)C2=O)c1` (racemic) were, in that order, 47.9 nM and 71.
On to `CC(C)CCN1C(=O)C(NC(=O)Nc2cccc(N(C)C)c2)C(=O)N(c2ccccc2F)c2ccccc21` (racemic) [listing 2 of 2 here], for which the Ratio in test [2] was determined as 501.
With `CC(O)C(O)Nc1cccc(NC(=O)NC2C(=O)N(CC34C[C@H]5C[C@@H](C3)C[C@@H](C4)C5)c3ccccc3N(c3ccccc3)C2=O)c1` (mixture of isomers) [listing 2 of 2 here], in test [2], the Ratio was found to be 575.
Turning to `O=C(O)CCCOc1ccc(NC(=O)NC2C(=O)N(CC34C[C@H]5C[C@@H](C3)C[C@@H](C4)C5)c3ccccc3N(c3ccccc3)C2=O)cc1` (single isomer, unassigned; (+)), the Ki in test [1] is above 10000 nM. Besides, the Ratio in test [2] is above 2630.
In test [1], `CC(O)C(O)Nc1cccc(NC(=O)NC2C(=O)N(CC34C[C@H]5C[C@@H](C3)C[C@@H](C4)C5)c3ccccc3N(c3ccccc3)C2=O)c1` (single isomer, unassigned; (+)) [listing 1 of 2 here] showed a Ki of 7410 nM.
For the compound `CC(C)CCN1C(=O)C(NC(=O)Nc2cccc(N(C)C)c2)C(=O)N(c2ccccc2F)c2ccccc21` (single isomer, unassigned; (+)) [listing 1 of 2 here], affinity in test [1] was put at a Ki of 200 nM.
As for `CC(C)CCN1C(=O)C(NC(=O)Nc2cccc(N(C)C)c2)C(=O)N(c2ccccc2F)c2ccccc21` (single isomer, unassigned; (+)) [listing 2 of 2 here], the Ratio in test [2] is 933.
As for `CC(O)C(O)Nc1cccc(NC(=O)NC2C(=O)N(CC34C[C@H]5C[C@@H](C3)C[C@@H](C4)C5)c3ccccc3N(c3ccccc3)C2=O)c1` (single isomer, unassigned; (+)) [listing 2 of 2 here], the Ratio in test [2] was found to be 11000.
In test [1], `O=C(Nc1ccccc1)NC1C(=O)N(CC23C[C@H]4C[C@@H](C2)C[C@@H](C3)C4)c2ccccc2N(c2ccccc2)C1=O` (single isomer, unassigned; (-)) had a Ki of 479 nM.
With `CC(C)CCN1C(=O)C(NC(=O)Nc2cccc(N(C)C)c2)C(=O)N(c2ccccc2F)c2ccccc21` (single isomer, unassigned; (-)) [listing 1 of 2 here], the Ki in test [1] is 72.4 nM.
`CC(C)CCN1C(=O)C(NC(=O)Nc2cccc(N(C)C)c2)C(=O)N(c2ccccc2F)c2ccccc21` (single isomer, unassigned; (-)) [listing 2 of 2 here]: in test [2], the Ratio came out at 39.

The values are drawn from ChEMBL document CHEMBL1133671, “Synthesis and SAR of new 5-phenyl-3-ureido-1,5-benzodiazepines as cholecystokinin-B receptor antagonists” (J Med Chem, 2000).
